Laboratory results as given in ChEMBL document CHEMBL1833950, “Inhibition of steroid sulfatase with 4-substituted estrone and estradiol derivatives” (Bioorg Med Chem, 2011).
Active and inactive are the calls of the source. The calls are words filed in the database; no cut-off is given here.

Columns and labels:
[1] = biological target: T1, Steryl-sulfatase (Homo sapiens) (UniProt P08842); test: Inhibition of human steroid sulfatase using 4-methylumbelliferyl sulfate substrate at 50 uM by fluorescence assay
T1 sequence (whole entry): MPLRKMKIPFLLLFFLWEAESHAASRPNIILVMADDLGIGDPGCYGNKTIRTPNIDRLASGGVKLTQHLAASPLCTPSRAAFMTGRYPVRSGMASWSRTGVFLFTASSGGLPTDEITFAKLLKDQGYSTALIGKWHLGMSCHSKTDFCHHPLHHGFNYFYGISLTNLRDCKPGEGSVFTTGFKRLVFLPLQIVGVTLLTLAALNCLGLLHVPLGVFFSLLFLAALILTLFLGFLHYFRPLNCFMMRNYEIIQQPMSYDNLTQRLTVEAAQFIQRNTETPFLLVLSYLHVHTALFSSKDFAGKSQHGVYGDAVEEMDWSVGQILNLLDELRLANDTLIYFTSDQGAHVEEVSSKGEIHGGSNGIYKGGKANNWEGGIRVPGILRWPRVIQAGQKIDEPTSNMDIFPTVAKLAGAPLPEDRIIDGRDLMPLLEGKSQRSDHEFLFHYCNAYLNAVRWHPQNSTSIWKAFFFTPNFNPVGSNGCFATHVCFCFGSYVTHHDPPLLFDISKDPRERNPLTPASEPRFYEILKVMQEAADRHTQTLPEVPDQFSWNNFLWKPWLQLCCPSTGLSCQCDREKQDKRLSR

[2] = biological target: T2, Steryl-sulfatase (Homo sapiens, UniProt P08842); test: (§1) Inhibition of human steroid sulfatase using 4-methylumbelliferyl sulfate substrate after 10 mins by fluorescence assay
T2 sequence (P08842 whole entry): T1 sequence (whole entry)
In short: (§2)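 Inhibitor is added in DMSO/Tris (1:1) and the reaction is started with enzyme. 4-MUS is 200 µM final. 4-Methylumbelliferone fluorescence (ex 360/em 460 nm) is followed for 10 min at 25 °C. Triplicates; percent activity is taken versus an inhibitor-free control and IC50 derived.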

[3] = biological target: T1, Steryl-sulfatase (Homo sapiens); test: Inhibition of human steroid sulfatase using 4-methylumbelliferyl sulfate as substrate at 10 uM by fluorescence assay
[4] = biological target: T1, Steryl-sulfatase (Homo sapiens); test: as §1; in short: as §2
[5] = biological target: T1, Steryl-sulfatase (Homo sapiens); test: Reversible inhibition of human steroid sulfatase using 4-methylumbelliferyl sulfate substrate assessed as enzyme activity recovery at 1 uM after 60 mins by fluorescence assay; parameters: scale not given: the % may be the effect or the level left
In short: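 Aliquots are assayed with 4 mM 4-MUS at 0 and 60 min. The rest is dialysed against 0.1 M Tris-HCl pH 7.0, 0.1% Triton X-100, with activity measured at 540, 1020 and 1500 min. Triplicates, with an inhibitor-free control.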

[6] = biological target: T1, Steryl-sulfatase (Homo sapiens); test: (§3) Inhibition of human steroid sulfatase using 4-methylumbelliferyl sulfate substrate after 5 mins by Kitz-Wilson plot analysis
[7] = biological target: T2, Steryl-sulfatase; test: as §3
[8] = biological target: T2, Steryl-sulfatase; test: Time-dependent inhibition of human steroid sulfatase using 4-methylumbelliferyl sulfate substrate by Kitz-Wilson plot analysis
[9] = biological target: T2, Steryl-sulfatase; test: Inhibition of human purified steroid sulfatase; in short: as §2
[10] = biological target: T1, Steryl-sulfatase (Homo sapiens); test: Ratio of Kinact to Ki for human steroid sulfatase after 5 mins by Kitz-Wilson plot analysis
[11] = biological target: T1, Steryl-sulfatase (Homo sapiens); test: Inhibition of human steroid sulfatase using 4-methylumbelliferyl sulfate substrate at 10 uM after 60 mins by fluorescence assay
[12] = biological target: T2, Steryl-sulfatase; test: Mixed type inhibition of human steroid sulfatase using 4-methylumbelliferyl sulfate substrate by Lineweaver-Burk plot analysis
[13] = Aqueous solubility of the compound; assay type: physicochemical; conditions: buffer
[14] = biological target: T2, Steryl-sulfatase; test: Non-Competitive inhibition of human steroid sulfatase using 4-methylumbelliferyl sulfate substrate by Lineweaver-Burk plot analysis
[15] = biological target: T1, Steryl-sulfatase (Homo sapiens); test: Reversible inhibition of human steroid sulfatase using 4-methylumbelliferyl sulfate as substrate at 50 uM after 10 mins by fluorescence assay
[16] = biological target: T1, Steryl-sulfatase (Homo sapiens); test: Inhibition of human steroid sulfatase using 4-methylumbelliferyl sulfate substrate at 1 uM after 60 mins by fluorescence assay
[17] = biological target: T2, Steryl-sulfatase; test: Inhibition of human steroid sulfatase using 4-methylumbelliferyl sulfate substrate over 50 mins by Kitz-Wilson plot analysis

Compound: C[C@]12CC[C@@H]3c4ccc(O)c(N)c4CC[C@H]3[C@@H]1CC[C@@H]2O
- inhibition [1]: 43%

Compound: C[C@]12CC[C@@H]3c4ccc(O)c(F)c4CC[C@H]3[C@@H]1CCC2=O
- IC50 [2]: 3300 nM

Compound: C[C@]12CC[C@@H]3c4ccc(O)c(CN)c4CC[C@H]3[C@@H]1CC[C@@H]2O
- inhibition [1]: 4%

Compound: C[C@]12CC[C@@H]3c4ccc(O)c([N+](=O)[O-])c4CC[C@H]3[C@@H]1CC[C@@H]2O
- IC50 [2]: 2800 nM

Compound: C[C@]12CC[C@@H]3c4ccc(C=O)cc4CC[C@H]3[C@@H]1CCC2=O
- Inhibition activity (active/inactive) [3]: inactive
- inhibition [4]: inactive

Compound: C=Cc1c(O)ccc2c1CC[C@@H]1[C@@H]2CC[C@]2(C)C(=O)CC[C@@H]12
- inhibition [1]: 45%

Compound: C[C@]12CC[C@@H]3c4ccc(O)c(C=O)c4CC[C@H]3[C@@H]1CCC2=O
- Activity [5]: 2%
- Kinact [6]: 0.13 min⁻¹
- Ki [7]: 1500 nM
- Ki [8]: 1500 nM
- Ki [9]: 1500 nM
- Ratio [10]: 1 ×10⁵ /M/min

Compound: C[C@]12CC[C@@H]3c4cc(C=O)c(O)cc4CC[C@H]3[C@@H]1CC[C@@]2(O)Cc1ccccc1
- inhibition [11]: 15%

Compound: C[C@]12CC[C@@H]3c4ccc(O)c(C(=O)O)c4CC[C@H]3[C@@H]1CCC2=O
- IC50 [2]: 215000 nM

Compound: C[C@]12CC[C@@H]3c4ccc(O)c(F)c4CC[C@H]3[C@@H]1CC[C@@]2(O)Cc1ccccc1
- Ki [2]: 30 nM
- Ki [12]: 90 nM

Compound: C[C@]12CC[C@@H]3c4cc(C=O)c(O)c(C=O)c4CC[C@H]3[C@@H]1CCC2=O
- solubility [13]: soluble
- Inhibition activity (active/inactive) [3]: inactive
- IC50 [2]: 224000 nM

Compound: C[C@]12CC[C@@H]3c4ccc(O)cc4CC[C@H]3[C@@H]1CC[C@@]2(O)Cc1ccccc1
- Ki [2]: 250 nM

Compound: C[C@]12CC[C@@H]3c4cc(Br)c(O)cc4CC[C@H]3[C@@H]1CCC2=O
- IC50 [2]: 40000 nM

Compound: C[C@]12CC[C@@H]3c4ccc(O)c([N+](=O)[O-])c4CC[C@H]3[C@@H]1CCC2=O
- IC50 [2]: 2400 nM
- Ki [14]: 1400 nM

Compound: C[C@]12CC[C@@H]3c4cc([N+](=O)[O-])c(O)c(C=O)c4CC[C@H]3[C@@H]1CCC2=O
- Inhibition activity (active/inactive) [3]: inactive
- inhibition [15]: < 50%
- inhibition [4]: inactive

Compound: C[C@]12CC[C@@H]3c4ccc(O)c(C#N)c4CC[C@H]3[C@@H]1CCC2=O
- IC50 [2]: 6700 nM

Compound: C[C@]12CC[C@@H]3c4ccc(O)c(CO)c4CC[C@H]3[C@@H]1CCC2=O
- inhibition [1]: 46%

Compound: C[C@]12CC[C@@H]3c4ccc(O)c(Br)c4CC[C@H]3[C@@H]1CCC2=O
- IC50 [2]: 4800 nM

Compound: C[C@]12CC[C@@H]3c4cc(C=O)c(O)cc4CC[C@H]3[C@@H]1CCC2=O
- Inhibition activity (active/inactive) [3]: inactive
- inhibition [4]: inactive

Compound: C[C@]12CC[C@@H]3c4cc([N+](=O)[O-])c(O)cc4CC[C@H]3[C@@H]1CCC2=O
- IC50 [2]: 17000 nM

Compound: C[C@]12CC[C@@H]3c4ccc(O)c(C=O)c4CC[C@H]3[C@@H]1CC[C@@]2(O)Cc1ccccc1
- Inhibition activity (active/inactive) [3]: Active
- Activity [5]: 14%
- inhibition [16]: 95%
- inhibition [4]: Dose-dependent effect
- Kinact [6]: 0.021 min⁻¹
- Ki [8]: 85 nM
- Ki [17]: 85 nM
- Ratio [10]: 2.3 ×10⁵ /M/min

Compound: C[C@]12CC[C@@H]3c4cc([N+](=O)[O-])c(O)c([N+](=O)[O-])c4CC[C@H]3[C@@H]1CCC2=O
- IC50 [2]: 26000 nM

Compound: C[C@]12CC[C@@H]3c4cc(Br)c(O)c(C=O)c4CC[C@H]3[C@@H]1CCC2=O
- Inhibition activity (active/inactive) [3]: inactive
- inhibition [4]: inactive
- IC50 [2]: 145000 nM
